Reference: ChEMBL document CHEMBL1909609, “Synthesis of purine modified 2'-C-methyl nucleosides as potential anti-HCV agents” (Bioorg Med Chem Lett, 2011)
Activity calls are given as the source filed them. The calls are words filed in the database; no cut-off is given here.

What was measured:
[1] = Cytotoxicity against human PBMC after 5 days; assay type: cell-based
[2] = test system: Hepatitis C virus; assay: Antiviral activity against HCV infected in human HuH7 cells assessed as inhibition of viral replication at 10 uM by RT-PCR analysis; assay type: functional, Hepacivirus hominis; details: Huh-7
In short: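 Huh7 cells carrying a subgenomic HCV replicon, with compounds tested at 10 μM. HCV RNA and ribosomal RNA were extracted and amplified together, so cytotoxicity was read at the same time as replicon inhibition.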

[3] = test system: Human immunodeficiency virus 1; assay: Antiviral activity against HIV1 LAI infected in human peripheral blood mononuclear cells assessed as inhibition of viral replication after 5 days by quantitative RT-PCR analysis; assay type: functional, organism-based; details: Human immunodeficiency virus 1, LAI, 120 h
In short: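 Primary human PBM cells were infected with HIV-1 LAI, and AZT was run as the positive standard.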

[4] = test system: Huh-7; assay: Cytotoxicity against human HuH7 cells assessed as rRNA level at 10 uM; assay type: cell-based; details: huh-7, 10 µM
In short: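 Huh7 cells carrying a subgenomic HCV replicon were given compound at 10 μM. Cytotoxicity was measured alongside anti-HCV activity by extracting and amplifying ribosomal RNA together with HCV RNA.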

[5] = (§1) Cytotoxicity against human CEM after 5 days; assay type: cell-based, CCRF-CEM; details: CEM cells (CCRF-CEM)
[6] = Cytotoxicity against african green monkey Vero after 5 days; assay type: cell-based; details: chlorocebus sabaeus, Vero cells
[7] = target: T1, Adenosine deaminase (Homo sapiens) (UniProt P00813); assay: Activity at adenosine deaminase assessed as nitrogen to oxygen transformation
T1 sequence (whole entry): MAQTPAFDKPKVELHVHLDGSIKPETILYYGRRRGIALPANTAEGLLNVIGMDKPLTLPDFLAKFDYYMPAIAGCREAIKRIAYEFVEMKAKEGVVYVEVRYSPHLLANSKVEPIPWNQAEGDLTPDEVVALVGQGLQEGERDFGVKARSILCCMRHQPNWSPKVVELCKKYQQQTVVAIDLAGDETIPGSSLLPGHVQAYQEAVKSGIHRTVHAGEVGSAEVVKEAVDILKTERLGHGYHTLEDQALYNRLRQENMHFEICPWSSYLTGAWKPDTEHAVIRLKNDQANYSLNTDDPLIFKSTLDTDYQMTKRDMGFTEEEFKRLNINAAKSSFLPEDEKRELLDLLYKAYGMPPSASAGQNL

[8] = test system: Hepatitis C virus; assay: Antiviral activity against HCV infected in human HuH7 cells assessed as inhibition of viral replication by RT-PCR analysis; assay type: functional, organism-based, Hepacivirus hominis; details: Huh-7
In short: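 Subgenomic HCV replicon system in Huh7 cells. HCV RNA and ribosomal RNA were both extracted and amplified, with the rRNA signal giving cytotoxicity at the same time as antiviral activity.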

[9] = test system: CCRF-CEM; assay: as §1; assay type: cell-based; details: ccrf-cem, 120 h
[10] = target: T1, Adenosine deaminase (Homo sapiens); assay: Activity at adenosine deaminase
In short: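 ADA inhibition assay: 140 μM adenosine (final) with 0.01 units adenosine deaminase in 50 mM potassium phosphate, pH 7.4; compounds at 10 μM. Absorbance at 265 nm followed over four minutes. Inhibition judged from the change in slope relative to no-compound control, with a slope nearing zero indicating inhibition.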

[11] = Chemical stability of the compound in phosphate buffer at pH 7.4 assessed as formation of complex mixture product after 3 days; assay type: physicochemical; details: pH 7.4, 72 h

Compound	CC50 at 120 h [1]	inhibition at 10 µM [2]	EC50 [3]	EC90 [3]	Activity [4]	CC50 at 120 h [5]	CC50 at 120 h [6]	Activity [7]	EC50 [8]	CC50 [9]	Activity [10]	Stability [11]
C[C@@]1(O)[C@H](O)[C@@H](CO)O[C@H]1n1cnc2c(=N)n(N)[nH]c(=O)c21	> 100 µM	0%	> 100 µM	> 100 µM	0%	> 100 µM	> 100 µM	–	–	–	–	–
C[C@@]1(O)[C@H](O)[C@@H](CO)O[C@H]1n1cnc2c(N)nc(-n3cc([Si](C)(C)C)nn3)nc21	> 100 µM	0%	> 100 µM	> 100 µM	0%	> 100 µM	> 100 µM	–	–	–	–	–
CCOP(=O)(OCC)c1nc(N)nc2c1ncn2[C@@H]1O[C@H](CO)[C@@H](O)[C@@]1(C)O	> 100 µM	19%	> 100 µM	> 100 µM	15%	> 100 µM	> 100 µM	inactive	–	–	–	–
CCOP(=O)(O)c1nc(N)nc2c1ncn2[C@@H]1O[C@H](CO)[C@@H](O)[C@@]1(C)O	> 100 µM	19%	> 100 µM	> 100 µM	15%	> 100 µM	> 100 µM	inactive	–	–	–	–
CCOC(=O)[C@H](C)NP(=O)(OC[C@H]1O[C@@H](n2cnc3c(N)nc(NN)nc32)[C@](C)(O)[C@@H]1O)Oc1ccccc1 (some centres undefined)	–	–	–	–	–	–	–	–	0.9 µM	–	–	–
Cc1nc(N)nc2c1ncn2[C@@H]1O[C@H](CO)[C@@H](O)[C@@]1(C)O	> 100 µM	0%	70 µM	> 100 µM	0%	13 µM	> 100 µM	–	–	–	–	–
C[C@@]1(O)[C@H](O)[C@@H](CO)O[C@H]1n1cnc2c(=O)[nH]nc(N)c21	> 100 µM	0%	> 100 µM	> 100 µM	0%	> 100 µM	> 100 µM	–	–	–	–	–
C[C@@]1(O)[C@H](O)[C@@H](CO)O[C@H]1n1cnc2c(N)nc(Cl)nc21	> 100 µM	0%	> 100 µM	> 100 µM	5.8%	> 100 µM	> 100 µM	–	–	–	–	–
Cc1nc2c3ncn([C@@H]4O[C@H](CO)[C@@H](O)[C@@]4(C)O)c3nc(N)n2n1	> 100 µM	0%	> 100 µM	> 100 µM	0%	> 100 µM	> 100 µM	–	–	–	–	–
COc1nc(Cl)nc2c1ncn2[C@@H]1O[C@H](CO)[C@@H](O)[C@@]1(C)O	> 100 µM	14%	> 100 µM	> 100 µM	9.8%	> 100 µM	> 100 µM	–	–	–	–	–
C[C@@]1(O)[C@H](O)[C@@H](CO)O[C@H]1n1cnc2c(N)n[nH]c(=O)c21	> 100 µM	0%	> 100 µM	> 100 µM	0%	> 100 µM	> 100 µM	inactive	–	–	–	–
C[C@@]1(OC(=O)c2ccccc2)[C@H](OC(=O)c2ccccc2)[C@@H](COC(=O)c2ccccc2)O[C@H]1n1cnc2c(Cl)nc(NO)nc21	43 µM	100%	17 µM	65 µM	100%	–	> 100 µM	–	–	7.3 µM	–	–
C[C@@]1(O)[C@H](O)[C@@H](CO)O[C@H]1n1cnc(C(=O)NN)c1/C(N)=N/N	> 100 µM	0%	> 100 µM	> 100 µM	9%	> 100 µM	> 100 µM	–	–	–	–	–
C[C@@]1(O)[C@H](O)[C@@H](CO)O[C@H]1n1cnc2c1nc(N)n1nc(-c3ccco3)nc21	> 100 µM	0%	> 100 µM	> 100 µM	0%	> 100 µM	> 100 µM	–	–	–	–	–
C[C@@]1(O)[C@H](O)[C@@H](CO)O[C@H]1n1cnc2c(N)nc(-n3ccnn3)nc21	> 100 µM	0%	> 100 µM	> 100 µM	0%	> 100 µM	> 100 µM	inactive	–	–	Active	–
CCOC(=O)[C@H](C)NP(=O)(OC[C@H]1O[C@@H](n2cnc3c(C)nc(N)nc32)[C@](C)(O)[C@@H]1O)Oc1ccccc1 (some centres undefined)	> 100 µM	0%	68 µM	> 100 µM	0%	> 100 µM	> 100 µM	–	–	–	–	–
C[C@@]1(OC(=O)c2ccccc2)[C@H](OC(=O)c2ccccc2)[C@@H](COC(=O)c2ccccc2)O[C@H]1n1cnc2c(N)nc(NO)nc21	> 100 µM	66%	8.7 µM	42 µM	76%	27 µM	42 µM	–	–	–	–	–
C[C@@]1(O)[C@H](O)[C@@H](CO)O[C@H]1n1cnc2c(N)nc(NN)nc21	> 100 µM	85%	> 100 µM	> 100 µM	7%	> 100 µM	> 100 µM	–	6 µM	–	–	Unstable
C[C@@]1(O)[C@H](O)[C@@H](CO)O[C@H]1n1cnc2c(N)nc(N=[N+]=[N-])nc21	> 100 µM	5.2%	> 100 µM	> 100 µM	0%	> 100 µM	> 100 µM	–	–	–	–	–
